Screens deposited in PubChem BioAssay by several laboratories.
Shown are actives, neighbours in structure and some others; about 3.4% of the full set was active somewhere.
TAAR1 antagonist – human TAAR1 antagonism; inhibition, % at 3 µM; Q96RJ0; CHO RD-HGA16 TAAR1, Fluo-8 calcium fluorescence, antagonist; 1.5% of 360,000 active;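 active means inhibition above a per-plate cutoff, the mean inhibition of test compounds on that plate plus 3 SD, cut at about 49% in these data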;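 further: 0% = DMSO plus EC80 beta-PEA response and 100% = DMSO alone without agonist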
Target sequence (Q96RJ0 whole entry, looked up): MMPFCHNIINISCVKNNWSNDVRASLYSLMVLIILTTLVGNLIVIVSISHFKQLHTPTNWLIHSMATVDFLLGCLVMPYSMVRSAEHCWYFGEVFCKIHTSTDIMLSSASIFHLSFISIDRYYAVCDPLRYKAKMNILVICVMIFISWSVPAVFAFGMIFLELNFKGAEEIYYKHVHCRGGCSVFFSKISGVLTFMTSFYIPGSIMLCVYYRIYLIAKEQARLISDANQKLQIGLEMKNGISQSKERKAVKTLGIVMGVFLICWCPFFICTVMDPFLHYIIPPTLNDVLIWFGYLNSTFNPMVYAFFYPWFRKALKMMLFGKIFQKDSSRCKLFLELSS
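Test system: RD-HGA16 CHO cells with stable hTAAR1 and Gα16 / Probe or stimulus: EC80 β-phenethylamine stimulus / Times: seeding 17-24 h prior, 75-min 37 °C, 30-min RT dye loading / Detection: Fluo-8 calcium-sensitive fluorescence / Read-out basis: % inhibition scaled between DMSO and EC80 PEA controls / Repeats: singlicate, one well per test compound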
LANA-H2A inh – blocks KSHV LANA binding to histone H2A/H2B; Q9QR71; cell-free LANA-H2A/H2B peptide, fluorescence polarization; inhibition, % (no concentration beside the values); 0.6% of 320,000 active; in the data active means inhibition mostly above about 10%, no sharp cut-off; inactive means mostly below about 6.7%
GPR7 antag – antagonists of human GPR7 (neuropeptides B/W receptor 1); P48145; GPR7-expressing cells, fluorescence antagonist assay; inhibition, % at 4.4 µM; 1.1% of 290,000 active; AID 1861; in the data active means inhibition above about 16%, passing the limit was not always enough;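 further: cells stimulated with the agonist NPW; 0% = agonist with vehicle and 100% = vehicle without agonist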
Target sequence (P48145 whole entry, looked up): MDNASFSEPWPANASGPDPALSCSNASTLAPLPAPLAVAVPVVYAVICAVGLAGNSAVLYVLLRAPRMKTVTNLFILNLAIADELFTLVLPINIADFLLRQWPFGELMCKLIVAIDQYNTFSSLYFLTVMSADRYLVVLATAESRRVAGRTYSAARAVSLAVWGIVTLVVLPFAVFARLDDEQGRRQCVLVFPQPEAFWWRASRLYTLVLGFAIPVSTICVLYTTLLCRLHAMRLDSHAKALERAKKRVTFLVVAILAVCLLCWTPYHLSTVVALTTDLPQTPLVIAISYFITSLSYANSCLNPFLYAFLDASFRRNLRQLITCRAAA
TAAR1 agonist – human TAAR1 agonism. CHO RD-HGA16 TAAR1, Fluo-8 calcium fluorescence; vehicle wells 0%, saturating PEA agonist 100%. 0.99% of 360,000 active. Q96RJ0. activation, % at 3 µM;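 active means activation above the mean activation of all test compounds in the run plus 3 SD, cut at about 38% in these data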
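test system = CHO RD-HGA16 cells carrying human TAAR1 plus Gα16 | schedule = 17-24 h seeding, 75 min 37 °C dye, 30 min RT | compound dosing = 3 µM single concentration | control set = DMSO and PEA EC100 | replicates = n 1 | signal = Fluo-8 fluorescence, 5 s baseline then 140 s kinetic read | measure = percent activation vs PEA EC100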
TRPML3 agonist – agonists of human TRPML3 channel; Q8TDD5; HEK293 TRPML3-YFP, Fluo-8 calcium fluorescence; 100% = the carbachol control signal; activation, % at 3 µM; 0.29% of 220,000 active; AID 1448;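 active means activation above its plate's cutoff, the mean activation of the plate's test wells plus 3 SD, cut at about 12% in these data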;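 further: 0% = DMSO only wells and 100% = carbachol wells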
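system = HEK293 cells stably carrying human TRPML3-YFP | doses = one concentration, 3 µM nominal, 0.3% DMSO | timing = dye loading 1 h 37 °C then 30 min ambient, 125 s read | detection = Fluo-8 calcium dye fluorescence, ex 470-495, em 515-575 nm | benchmarks = high control carbachol 87 µM, low control DMSO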
zfTRPN1 agonist – zebrafish TRPN1 (NompC) channel agonism | HEK293 zebrafish TRPN1-YFP, Fluo-8 calcium fluorescence; 100% = response to 87 µM carbachol | activation, % at 3 µM | 0.18% of 220,000 active;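 active means activation above its plate's cutoff, the mean activation of test wells on that plate plus 3 SD, cut at about 19% in these data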;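 further: 0% = DMSO alone and 100% = 87 µM carbachol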
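Control set: carbachol 87 µM as high control, DMSO as low control; system: HEK293 stable line with zebrafish TRPN1-YFP; read-out: % activation versus carbachol response; detection: intracellular calcium fluorescence with Fluo-8; doses: single test compound dose, 3 µM nominal, 0.3% DMSO; schedule: dye 1 h 37 °C plus 30 min RT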
* marks the source's active call; other numbers are inactive results; . = no result given; + = active, no number.

SMILES	TAAR1 antagonist	LANA-H2A inh	GPR7 antag	TAAR1 agonist	TRPML3 agonist	zfTRPN1 agonist
CC1OC(OCC2OC(Oc3c(-c4ccc(O)cc4)oc4cc(O)cc(O)c4c3=O)C(O)C(O)C2O)C(O)C(O)C1O (stereo not given)	0	+	-22	6	0	2
COc1ccc(C(=O)Nc2ccc(C(=O)c3ccccc3)cc2)cc1	27	-2	.	12	.	.
O=C(C[C@@H]1C/C=C/CCCC(=O)O[C@H](c2ccccc2)CNC1=O)N[C@H](CO)Cc1ccccc1	-9	10*	.	4	.	.
Nc1nc(NCc2ccc(Cl)cc2)nc(NCCO)c1[N+](=O)[O-]	-30	-2	-15	45*	0	0
Cc1ccc(NS(=O)(=O)c2ccc(NC(=O)c3cccc(NC(=O)C(C)C)c3)cc2)cc1	53*	-3	0	8	1	1
CN1CCN(S(=O)(=O)c2cccc(C(=O)Oc3ccc(Br)cc3F)c2)CC1	-36	0	-9	4	.	.
CC[C@@H]1C/C=C\Cc2ccccc2[C@@H](C(=O)C[C@H](O)CC(C)=O)OC1=O	-12	+	.	0	.	.
Cc1c2cc(O)c(=O)cc-2oc2cc(O)c(O)cc12	29	114*	1	205*	3	1
Cc1cc(CN(Nc2ccccc2)c2ccccc2)cc(C)n1	-8	.	.	6	.	.
O=C(C1CCCN(c2ncnc3c2nc2n3CCCCC2)C1)N1CCN(c2cccc(Cl)c2)CC1 (stereo not given)	88*	2	-5	40*	.	.
COc1ccc(/C=C2/SC(=S)N(NS(=O)(=O)c3ccccc3)C2=O)cc1	11	-4	-7	-3	.	.
COc1ccc(/C=C(/C(=O)c2ccc(Cl)cc2Cl)n2cncn2)cc1	-3	-1	9	5	2	2
CCOC(=O)C(c1ccccc1)C(Nc1ccc(F)cc1)c1ccccn1 (stereo not given)	-7	21*	-15	2	-1	-3
CSc1ccc(/C=C/C(=O)OCC(=O)N2CCN(S(=O)(=O)c3ccc(C)cc3C)CC2)cc1	17	-1	.	2	.	.
COc1ccc(NC(=O)Cn2nnc(C(=O)Nc3ccc(F)c(Cl)c3)c2N)cc1	-14	6	1	1	.	.
CN1CCN(C(c2cccnc2)c2ccc3cccnc3c2O)CC1 (stereo not given)	.	4	-6	.	0	1
COc1cc(N=c2ssnc2Cl)cc(OC)c1OC	22	6	9	42*	1	0
COC(=O)[C@]12CCCCC=C1N(CCc1ccc(OC)c(OC)c1)C(=O)[C@H](CC(=O)NCc1cccc(C(F)(F)F)c1)C2	49*	.	.	5	.	.
O=C(COc1cccc(NC(=O)c2ccccc2)c1)c1ccc(F)cc1	30	0	-4	15	0	1
CCN(Cc1cccc(F)c1)C(=O)c1ccc2ccccc2n1	-10	2	3	-1	.	.
CC1C(=O)N(Cc2cn(CCC3OCCCO3)nn2)CCS(=O)(=O)N1Cc1ccc(-c2ccc(Cl)c(Cl)c2)cc1 (stereo not given)	69*	.	.	15	.	.
CCC1Sc2ccc(S(=O)(=O)Nc3ccc(OC)cc3)cc2NC1=O (stereo not given)	24	-4	18	56*	.	.
CCCc1c(-c2cccc(Cl)c2)ncn1CCc1ccccc1OC	53*	.	.	19	.	.
CCOc1ccc(C(=O)Nc2ccc(N3CCN(C)CC3)cc2)cc1Br	27	-5	-5	47*	1	-1
COc1ccc(NC(=O)Cn2cnc3ccccc3c2=O)cc1OC	5	16	-8	0	1	1
SMILES	TAAR1 antagonist	LANA-H2A inh	GPR7 antag	TAAR1 agonist	TRPML3 agonist	zfTRPN1 agonist
Cc1cc(Br)c2nc(-c3ccc(F)cc3)c(Cc3cccc(Cl)c3)n2c1	-6	.	.	0	.	.
Cc1cccc2c(N=O)c(O)n(CCc3ccccc3)c12	-21	1	-3	1	.	.
O=C(Cc1ccc(NC(=O)C2CCN(C(=O)CCc3ccccc3)CC2)cc1)Nc1ccc(C(=O)N2CCOCC2)cc1	-16	.	.	2	.	.
COc1ccc(NC(=O)/C(=C\c2ccc(OC)c(OC)c2)NC(=O)c2ccco2)cc1	-3	0	-22	7	.	.
COC(=O)c1[nH]c2ccccc2c1NC(=O)CNC1CCCCC1	61*	0	-4	21	0	4
CN(C)c1ccc(CNC(=O)c2cc(S(=O)(=O)N3CCOCC3)cn2C)cc1	8	2	1	2	.	.
CN(c1ccccc1)S(=O)(=O)c1cccc(NC(=O)c2ccncc2)c1	16	1	-6	5	3	7
CCN(c1ccccc1)S(=O)(=O)c1cccc(C(=O)OCC(=O)c2c(N)n(C)c(=O)n(C)c2=O)c1	15	.	.	8	.	.
COc1ccc2sc(N(CCCN(C)C)C(=O)c3ccc(S(=O)(=O)N4CCc5ccccc5C4)cc3)nc2c1	10	2	.	40*	.	.
CCOc1ccccc1-c1cc(C(=O)Nc2ccc(C(=O)O)cc2)c2ccccc2n1	8	-6	-8	2	.	.
Nc1[nH]c(C(=O)c2ccccc2)c(-c2ccc3ccccc3c2)c1C(=O)NCc1ccc(F)cc1	-32	.	.	5	.	.
Cc1c(C)[n+](=O)c(C)c(C)n1[O-]	-7	.	.	0	.	.
CC(C)C(=O)Nc1cccc(COc2ccc(CN(CCc3ccccc3)C(=O)OC(C)(C)C)cc2)c1	44	.	.	1	.	.
COc1ccc(NC(=O)C2CCCN(C(=O)Nc3ccc(OC)cc3)C2)cc1 (stereo not given)	-11	1	24	0	.	.
CCOC(=O)[C@]12CCCC=C1N(CCC1=CCCCC1)C(=O)[C@H](CC(=O)N1CCC(c3ccccc3)CC1)C2	-62	.	.	0	.	.
COc1ccc(-c2csc(NC(=O)c3ccccc3S(C)(=O)=O)n2)cc1	23	-2	-2	11	1	3
C[C@@H]1CN([C@@H](C)CO)C(=O)c2ccccc2-c2ccccc2CO[C@@H]1CN(C)S(=O)(=O)c1ccc(C(F)(F)F)cc1	-10	.	.	4	.	.
COc1ccc(/C=C/C(=O)c2ccc(NC(=O)c3cccs3)cc2)cc1OC	53*	1	-2	43*	1	3
O=C(CN1CCCC1)Nc1ccc2c(c1)CCC2	-7	2	-12	5	-1	0
Cc1ccc(OC2CCN(C(=O)[C@@H](Cc3ccccc3)NC(=O)[C@H]3O[C@@H](n4ccc(=O)[nH]c4=O)[C@H](O)[C@@H]3O)CC2)cc1	-12	.	.	0	.	.
Cc1cc(C)cc(NC(=O)c2ccc(Cn3nc(C)c(Cl)c3C)o2)c1	54*	-6	16	29	-1	-2
CCCN(CC(=O)Nc1ccccc1OC)C(=O)c1cc(-c2ccccc2)nn1-c1ccccc1	34	49*	.	-1	.	.
